According to ChEMBL document CHEMBL1687926, “14-Aminocamptothecins: their synthesis, preclinical activity, and potential use for cancer treatment” (J Med Chem, 2011):
“And” between values parts separate entries of the source, which are not always exact repeats. Equal entries are not always repeated.

Key:
HT-29 [1] = test: Cytotoxicity against human HT-29 cells after 72 hrs by alamar blue assay; assay type: functional, cell-based; conditions: HT-29, 72 h
Summary of the method: (§1)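 Cells seeded at 4 × 10³ per well and grown 24 h. Compounds dissolved in DMSO and diluted in medium to final concentrations, then incubated 72 h at 37 °C, 5% CO₂. Viable cells read by AlamarBlue; IC₅₀ taken as the concentration giving 50% growth inhibition.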

Malme-3M = test: Cytotoxicity against human MALME-3M cells after 72 hrs by alamar blue assay; assay type: functional, cell-based; summary of the method: as §1
[2] = AUC in CD-1 mouse plasma at 50 mg/kg, ip by LC/MS/MS analysis; assay type: ADME, organism-based; design: dose 50 mg/kg, route intraperitoneal
Summary of the method: (§2)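 CD-1 mice (~25 g) given 50 mg/kg ip in 5% DMSO/5% Tween 80 in water; three mice per time point, sampled up to 480 min. Blood taken by cardiac puncture into EDTA, then whole brain excised and homogenized in water. Proteins precipitated with ice-cold acetonitrile containing propranolol internal standard; supernatant analysed by HPLC/MS/MS.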

NCI-H460 [3] = test: Ratio IC50 for human H460 cells after 72 hrs in presence of 40 mg/ml HSA to IC50 for human H460 cells after 72 hrs; assay type: functional
Summary of the method: (§3)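 H460 cells seeded at 4 × 10³ per well and grown 24 h. Compounds then cocultured with cells for 72 h at 37 °C, with or without 40 mg/mL human serum albumin. Viability read by AlamarBlue; IC₅₀ = 50% growth inhibition. Ratio compares the IC₅₀ with HSA to the IC₅₀ without.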

NCI-H460 [4] = test: Antitumor activity against human H460 cells xenografted in nu/nu mouse assessed as tumor growth delay at 40 mg/kg, po QD for 5 days followed by 2days without treatment for 2 weeks; assay type: functional
Summary of the method: (§4)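 Female nude (nu/nu) mice (males for prostate model) implanted sc in the flank with tumor cells (1 × 10⁶ for H460). Dosing began at 100-150 mm³, 10 mice/group. Oral gavage in 5% DMSO/5% Tween 80/1% CMC in water, 5 days on/2 off per cycle, 2 or 4 cycles. Volume = length×width²/2, measured twice weekly. TGI = (1 − ΔT/ΔC)×100; TGD = extra days to reach 500 mm³ versus control.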

[5] = Tmax in CD-1 mouse plasma at 50 mg/kg, ip by LC/MS/MS analysis; assay type: ADME, organism-based; design: dose 50 mg/kg, route intraperitoneal; summary of the method: as §2
IGROV-1 = test: Cytotoxicity against human IGROV1 cells after 72 hrs by alamar blue assay; assay type: functional, cell-based; conditions: IGROV-1, 72 h; summary of the method: as §1
[6] = Tmax in CD-1 mouse brain at 50 mg/kg, ip by LC/MS/MS analysis; assay type: ADME, organism-based; design: dose 50 mg/kg, route intraperitoneal; summary of the method: as §2
HT-29 [7] = test: Antitumor activity against human HT-29 cells xenografted in nu/nu mouse assessed as tumor growth inhibition at 40 mg/kg, […]; assay type: functional; design: scale not given: the % may be the effect or the level left; conditions: route oral
[8] = Cmax in CD-1 mouse plasma at 50 mg/kg, ip by LC/MS/MS analysis; assay type: ADME, organism-based; design: dose 50 mg/kg, route intraperitoneal; summary of the method: as §2
[9] = Ratio of drug level in brain to plasma in CD-1 mouse at 50 mg/kg, ip; assay type: ADME, organism-based; design: dose 50 mg/kg, route intraperitoneal; summary of the method: as §2
DU-145 = test: Cytotoxicity against human DU145 cells after 72 hrs by alamar blue assay; assay type: functional, cell-based; conditions: DU-145, 72 h; summary of the method: as §1
[10] = Cytotoxicity against mouse bone marrow cell by CFU-GM assay; assay type: cell-based
Summary of the method: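 CFU-GM colony assay on normal human bone marrow (thawed) or mouse femoral marrow (freshly extracted). Human colonies scored after 16-18 days. IC₅₀ taken from triplicate assays.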

[11] = Ratio of IC90 for mouse bone marrow cell to IC90 for human bone marrow cell; assay type: ADME, cell-based; conditions: bone marrow cells
Summary of the method: (§5)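 CFU-GM colony assay in triplicate at 2 × 10⁴ cells per culture, using thawed normal human bone marrow or fresh mouse femoral marrow. Colonies were scored after 16-18 days. The IC50 or IC90 from each species gave the mouse/human ratio.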

[12] = Resistance ratio of IC50 for human H69AR cells overexpressing MRP1 after 72 hrs s to IC50 for human H69 cells after 72 hrs
NCI-H460 [13] = test: Antitumor activity against human H460 cells xenografted in nu/nu mouse assessed as tumor growth inhibition at 40 mg/kg, po QD for 5 days followed by 2days without treatment for 2 weeks; assay type: functional; design: scale not given: the % may be the effect or the level left; summary of the method: as §4
PC-3 [14] = test: Antitumor activity against human PC3 cells xenografted in nu/nu mouse assessed as tumor growth delay at 40 mg/kg, po QD for 5 days followed by 2 days without treatment for 2 weeks; assay type: functional; summary of the method: as §4
[15] = Half life in CD-1 mouse brain at 50 mg/kg, ip by LC/MS/MS analysis; assay type: ADME, organism-based; design: dose 50 mg/kg, route intraperitoneal; summary of the method: as §2
PC-3 [16] = test: Antitumor activity against human PC3 cells xenografted in nu/nu mouse assessed as tumor growth inhibition at 40 mg/kg, po QD for 5 days followed by 2 days without treatment for 2 weeks; assay type: functional; design: scale not given: the % may be the effect or the level left; summary of the method: as §4
[17] = Cytotoxicity against human MES-SA/Dx5 cells overexpressing MDR1 after 72 hrs by alamar blue assay; assay type: functional, cell-based; conditions: MES-SA/Dx5, 72 h; summary of the method: as §1
[18] = Resistance ratio of IC50 for human MES-SA/Dx5 cells overexpressing MDR1 after 72 hrs to IC50 for human MESSA cells after 72 hrs; assay type: functional
Summary of the method: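 Cytotoxicity compared in MDR1-overexpressing lines and their parental wild-type lines. 72 h exposure at 37 °C, viability by AlamarBlue, IC₅₀ at 50% growth inhibition. Resistance ratio = IC₅₀ in overexpressing line / IC₅₀ in parental line.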

H69AR = test: Cytotoxicity against human H69AR cells overexpressing MRP1 after 72 hrs by alamar blue assay
[19] = AUC in CD-1 mouse brain at 50 mg/kg, ip by LC/MS/MS analysis; assay type: ADME, organism-based; design: dose 50 mg/kg, route intraperitoneal; summary of the method: as §2
NCI-H460 [20] = test: Cytotoxicity against human H460 cells after 72 hrs by alamar blue assay; assay type: functional, cell-based; summary of the method: as §1
[21] = Cytotoxicity against human MESSA cells after 72 hrs by alamar blue assay; assay type: functional, cell-based; conditions: MES-SA; summary of the method: as §1
NCI-H69 = test: Cytotoxicity against human H69 cells after 72 hrs by alamar blue assay; assay type: functional, cell-based; conditions: NCI-H69, 72 h; summary of the method: as §1
[22] = Half life in CD-1 mouse plasma at 50 mg/kg, ip by LC/MS/MS analysis; assay type: ADME, organism-based; design: dose 50 mg/kg, route intraperitoneal; summary of the method: as §2
[23] = Cytotoxicity against human bone marrow cell by CFU-GM assay; assay type: cell-based
NCI-H460 [24] = test: Cytotoxicity against human H460 cells after 72 hrs by alamar blue assay in presence of 40 mg/ml HSA; assay type: functional, cell-based; conditions: NCI-H460, 72 h; summary of the method: as §3
SK-MEL-2 = test: Cytotoxicity against human SK-MEL-2 cells after 72 hrs by alamar blue assay; assay type: functional, cell-based; conditions: SK-MEL-2, 72 h; summary of the method: as §1
PC-3 [25] = test: Cytotoxicity against human PC3 cells after 72 hrs by alamar blue assay; assay type: functional, cell-based; conditions: PC-3, 72 h; summary of the method: as §1
LNCaP = test: Cytotoxicity against human LNCAP cells after 72 hrs by alamar blue assay; assay type: functional, cell-based; summary of the method: as §1
[26] = Cmax in CD-1 mouse brain at 50 mg/kg, ip by LC/MS/MS analysis; assay type: ADME, organism-based; design: dose 50 mg/kg, route intraperitoneal; summary of the method: as §2
[27] = Ratio of IC50 for mouse bone marrow cell to IC50 for human bone marrow cell; assay type: cell-based; conditions: bone marrow cells; summary of the method: as §5
HT-29 [28] = test: Antitumor activity against human HT-29 cells xenografted in nu/nu mouse assessed as tumor growth delay at 40 mg/kg, […]; assay type: functional; conditions: route oral
Mus musculus [29] = test: Toxicity in nu/nu mouse assessed as body weight loss at 40 mg/kg, po QD for 5 days followed by 4 days without treatment for 2 weeks; assay type: organism-based; design: dose 40 mg/kg, route oral; conditions: in vivo
A-375 = test: Cytotoxicity against human A375 cells after 72 hrs by alamar blue assay; assay type: functional, cell-based; conditions: A-375, 72 h; summary of the method: as §1
Mus musculus [30] = test: Toxicity in nu/nu mouse assessed as body weight loss at 40 mg/kg, po QD for 5 days followed by 2 days without treatment for 2 weeks; assay type: organism-based; design: dose 40 mg/kg, route oral; conditions: in vivo
Summary of the method: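 Female nude (nu/nu) mice (males for prostate model) bearing sc xenografts, dosing started at 100-150 mm³, 10/group. Oral gavage in 5% DMSO/5% Tween 80/1% CMC in water, QD 5 days on/2 off per cycle, 2 or 4 cycles. Body weight recorded twice weekly; maximum loss reported.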

CCc1c2c(nc3ccccc13)-c1c(N)c3c(c(=O)n1C2)COC(=O)[C@]3(O)CC
IC50 (HT-29 [1]): 300 nM
IC50 (Malme-3M): 1200 nM
AUC [2]: 1070 ng·h/mL
Ratio (NCI-H460 [3]): 10
Time (NCI-H460 [4]): 14 days
Tmax [5]: 1 h
IC50 (IGROV-1): 20 nM
Tmax [6]: 1 h
Activity (HT-29 [7]): 101%
Cmax [8]: 300 ng/mL
Kp [9]: 70
IC50 (DU-145): 1200 nM
IC50 [10]: 110 nM
selectivity ratio [11]: 650
Ratio [12]: 2.2
Activity (NCI-H460 [13]): 84%
Time (PC-3 [14]): 45 days
half-life [15]: 4 h
Activity (PC-3 [16]): 107%
IC50 [17]: 12 nM
Ratio [18]: 3
IC50 (H69AR): 240 nM
AUC [19]: 750 ng·h/mL
IC50 (NCI-H460 [20]; Homo sapiens, NCI-H460, 72 h): 7 nM
IC50 (NCI-H460 [20]; nci-h460): 12 nM
IC50 [21]: 4 nM
IC50 (NCI-H69): 110 nM
half-life [22]: 4.17 h
IC50 ([23]; Homo sapiens, Bone marrow cell): 620 nM
IC90 ([23]; human, bone marrow cells): 4500 nM
IC50 (NCI-H460 [24]): 120 nM
IC50 (SK-MEL-2): 130 nM
IC50 (PC-3 [25]): 24 nM
IC50 (LNCaP): 120 nM
Cmax [26]: 300 ng/mL
selectivity ratio [27]: 6
Time (HT-29 [28]): 30 days
Activity (Mus musculus [29]): 3% and 8%
IC50 (A-375): 7 nM
Activity (Mus musculus [30]): 4%
